The values that follow come from ChEMBL document CHEMBL1156585, “New NSAIDs-NO hybrid molecules with antiproliferative properties on human prostatic cancer cell lines” (Bioorg Med Chem Lett, 2008).

Test [1] has as its system Blood. Briefly: Induction of profen release in human whole blood at 10 uM after 22 hrs by HPLC. Type of test: functional. In outline: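 Same blood pool as the COX inhibition runs. Compound incubated 22 h, then the free profen released was measured as a percentage ratio.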
Test [2] has as its target Prostaglandin G/H synthase 1 (Homo sapiens, UniProt P23219). Briefly: Inhibition of COX1 in human whole blood. Type of test: tissue-based.
For test [3], the target named is T1, Prostaglandin G/H synthase 2 (Homo sapiens, UniProt P35354).
T1 sequence (P35354 whole entry): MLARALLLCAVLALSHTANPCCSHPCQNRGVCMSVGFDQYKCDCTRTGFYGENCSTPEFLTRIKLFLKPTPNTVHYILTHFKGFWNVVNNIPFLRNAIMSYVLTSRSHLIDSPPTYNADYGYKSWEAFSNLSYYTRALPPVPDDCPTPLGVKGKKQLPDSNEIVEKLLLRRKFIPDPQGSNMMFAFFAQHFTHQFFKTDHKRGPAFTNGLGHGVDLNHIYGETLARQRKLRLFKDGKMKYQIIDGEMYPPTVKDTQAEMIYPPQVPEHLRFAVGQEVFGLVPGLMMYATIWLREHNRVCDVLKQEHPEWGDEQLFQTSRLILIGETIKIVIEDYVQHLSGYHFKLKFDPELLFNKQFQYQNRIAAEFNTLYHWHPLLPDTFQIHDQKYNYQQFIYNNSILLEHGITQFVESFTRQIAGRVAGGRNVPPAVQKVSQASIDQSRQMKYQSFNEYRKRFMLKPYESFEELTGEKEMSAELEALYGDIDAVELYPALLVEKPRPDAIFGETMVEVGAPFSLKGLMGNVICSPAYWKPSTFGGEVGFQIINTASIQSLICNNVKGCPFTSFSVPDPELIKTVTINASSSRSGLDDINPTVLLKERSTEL
Briefly: Inhibition of COX2 in human whole blood. Type of test: tissue-based.

Test [4] deals with PC-3. Briefly: Antiproliferative activity against human PC3 cells at 100 uM after 72 hrs by MTT assay. The settings on record: PC-3, 72 h. Type of test: functional. A digest of the protocol: (§1)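 PC3 prostate cancer cells kept in RPMI 1640 with 10% fetal calf serum at 37 °C, 5% CO₂. Seeded at 1.8 × 10⁴ cells/well, grown 3 days, then serum-starved 24 h to synchronize. Exposed to compounds at 1, 10, 50 and 100 µM (as solubility allows) in <0.1% DMSO for 72 h. Growth read by colorimetric MTT test.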

For test [5], the system named is Blood. Briefly: Induction of nitric oxide release in human whole blood after 6 hrs by EPR spectroscopy. Type of test: functional, tissue-based.
Test [6] deals with PC-3. Briefly: Antiproliferative activity against human PC3 cells after 72 hrs by MTT assay. Type of test: functional, cell-based. To be noted: PC-3, 72 h. In outline:
as §1

Active and inactive are the calls of the source. The calls are words filed in the database; no cut-off is given here.

Chain of Prostaglandin G/H synthase 1 (P23219 whole entry): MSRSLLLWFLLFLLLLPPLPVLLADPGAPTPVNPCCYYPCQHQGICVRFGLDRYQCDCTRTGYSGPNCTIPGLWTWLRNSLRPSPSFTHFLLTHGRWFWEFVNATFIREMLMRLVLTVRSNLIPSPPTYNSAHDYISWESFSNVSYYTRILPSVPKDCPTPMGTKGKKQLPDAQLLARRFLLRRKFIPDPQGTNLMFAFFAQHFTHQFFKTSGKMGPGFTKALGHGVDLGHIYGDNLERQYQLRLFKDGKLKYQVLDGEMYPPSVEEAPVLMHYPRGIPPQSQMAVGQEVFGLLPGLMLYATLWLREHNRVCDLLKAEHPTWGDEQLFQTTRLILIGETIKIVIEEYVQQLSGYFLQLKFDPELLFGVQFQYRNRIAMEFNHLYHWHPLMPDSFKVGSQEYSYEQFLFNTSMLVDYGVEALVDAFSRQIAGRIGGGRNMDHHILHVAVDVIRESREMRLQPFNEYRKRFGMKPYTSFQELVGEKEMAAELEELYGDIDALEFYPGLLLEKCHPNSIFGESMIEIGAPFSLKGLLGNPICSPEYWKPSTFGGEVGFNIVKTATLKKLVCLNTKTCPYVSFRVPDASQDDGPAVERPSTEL

As a reminder, the IC50 is the concentration that gives 50% inhibition. Lower therefore signals greater potency in that assay. One may read the inhibition as the drop in the measured response relative to a control, in per cent. Compound `CC(C(=O)OCCO[N+](=O)[O-])c1ccc(C(=O)c2cccs2)cc1` (stereo not drawn) registered an Activity with Blood [1] of 46%. The IC50 was 580 nM in test [2] and 5800 nM in test [3]. For the same compound, the inhibition at 100 µM with PC-3 [4] was determined as 7%.
For the compound `CC(C(=O)O)c1ccc2c(c1)[nH]c1ccc(Cl)cc12` (stereo not drawn) [CARPROFEN], the inhibition at 100 µM in the test with PC-3 [4] stood at 5%.
Take `CC(COC(=O)C(C)c1cccc(C(=O)c2ccccc2)c1)O[N+](=O)[O-]` (stereo not drawn): in the test with Blood [1], the Activity turned out to be 70%. The figures for the IC50 in test [2] and in test [3] were 600 nM and 730 nM, respectively. In addition, in the test with PC-3 [4], 100 µM produced 26% inhibition. For the same compound, in the test on Blood [5], the outcome was Active.
Turning to `CC(C(=O)O)c1ccc(C(=O)c2cccs2)cc1` (stereo not drawn) [SUPROFEN], the IC50 in test [2] was determined as 560 nM; in test [3] it was 2750 nM. Also, testing at 100 µM in the test with PC-3 [4] gave an inhibition of 0%.
In the test on PC-3 [4], `CC(C(=O)O)c1cccc(C(=O)c2ccccc2)c1` (stereo not drawn) [KETOPROFEN] registered an inhibition at 100 µM of 0%.
In the test on Blood [1], `CC(COC(=O)C(C)c1ccc2c(c1)[nH]c1ccc(Cl)cc12)O[N+](=O)[O-]` (stereo not drawn) gave an Activity of 100%. The IC50 in the test with PC-3 [6] stood at 48000 nM; in test [2], 123000 nM; in test [3], 45000 nM.
`CC(COC(=O)C(C)c1ccc(C(=O)c2cccs2)cc1)O[N+](=O)[O-]` (stereo not drawn): in the test with Blood [1], the Activity turned out to be 86%. For the same compound, the IC50 in test [2] worked out at 570 nM; in test [3], 4560 nM. The compound further yielded an inhibition at 100 µM in the test with PC-3 [4] of 13%.
Taken in the same sequence, the figures for `CC(C(=O)OCC(CO[N+](=O)[O-])O[N+](=O)[O-])c1cccc(C(=O)c2ccccc2)c1` (stereo not drawn) were 79%, 580 nM, 740 nM and 21%.
With `CC(C(=O)OCC(CO[N+](=O)[O-])O[N+](=O)[O-])c1ccc(C(=O)c2cccs2)cc1` (stereo not drawn), in the test with Blood [1], the Activity is reported as 73%. In addition, the IC50 was determined as 480 nM in test [2] and 2700 nM in test [3]. The same compound had an inhibition at 100 µM in the test on PC-3 [4] of 33%.
For `CC(C(=O)OCCO[N+](=O)[O-])c1ccc2c(c1)[nH]c1ccc(Cl)cc12` (stereo not drawn), in the test with Blood [1], the Activity is given as 88%. The IC50 in the test on PC-3 [6] stood at 48000 nM; in test [2], 110000 nM; in test [3], 65000 nM.
`CC(C(=O)OCCO[N+](=O)[O-])c1cccc(C(=O)c2ccccc2)c1` (stereo not drawn) registered an Activity in the test with Blood [1] of 73%. The IC50 in test [2] turned out to be 450 nM; in test [3] it was 770 nM. The compound also returned an inhibition at 100 µM in the test with PC-3 [4] of 26%.
